Assay results: ChEMBL document CHEMBL2375253, “Discovery of novel 2,6-disubstituted pyridazinone derivatives as acetylcholinesterase inhibitors” (Eur J Med Chem, 2013); call rule not given here

Tests used:
Acetylcholinesterase = target: T1, Acetylcholinesterase (Rattus norvegicus, UniProt P37136); assay: Inhibition of AChE in rat cerebral cortex homogenates using acetylthiocholine iodide as substrate after 8 mins by Ellman's spectrophotometric method; assay type: tissue-based
T1 sequence (P37136 whole entry): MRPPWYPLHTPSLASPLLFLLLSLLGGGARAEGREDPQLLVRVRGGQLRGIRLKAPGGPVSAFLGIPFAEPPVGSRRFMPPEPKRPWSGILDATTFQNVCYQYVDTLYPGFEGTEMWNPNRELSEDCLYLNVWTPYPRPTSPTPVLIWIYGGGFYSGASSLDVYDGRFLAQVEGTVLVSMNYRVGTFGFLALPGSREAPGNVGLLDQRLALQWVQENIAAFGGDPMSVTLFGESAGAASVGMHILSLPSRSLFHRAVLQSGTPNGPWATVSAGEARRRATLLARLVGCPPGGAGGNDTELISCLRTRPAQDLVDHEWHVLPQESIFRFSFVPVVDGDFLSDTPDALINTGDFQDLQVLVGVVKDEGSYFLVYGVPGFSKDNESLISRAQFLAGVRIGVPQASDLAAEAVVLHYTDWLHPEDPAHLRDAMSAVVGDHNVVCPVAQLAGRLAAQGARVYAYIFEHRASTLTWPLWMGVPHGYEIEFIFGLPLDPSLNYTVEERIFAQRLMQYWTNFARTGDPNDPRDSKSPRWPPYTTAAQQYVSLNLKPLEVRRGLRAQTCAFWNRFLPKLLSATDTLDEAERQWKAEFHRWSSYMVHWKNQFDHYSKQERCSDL
Method in brief: (§1)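 Ellman colorimetric assay. Compounds were dissolved in DMSO to 10 mM and diluted in double-distilled water. Each mixture held compound, phosphate buffer ([…]) and enzyme with substrate. For AChE, rat cerebral cortex homogenate was used with acetylthiocholine iodide (2 mM solution). For BuChE, rat serum was used with S-butyrylthiocholine iodide (2 mM solution). Incubated 8 min, stopped with 3% SDS, then 0.2% DTNB added. Absorbance read at 440 nm, duplicates.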

Rattus norvegicus = species: Rattus norvegicus; assay: Selectivity ratio of IC50 for rat serum BuChE to IC50 for AChE in rat cerebral cortex homogenates; assay type: tissue-based
Butyrylcholinesterase = Butyrylcholinesterase (Rattus norvegicus, UniProt Q9JKC1); assay: Inhibition of rat serum BuChE using S-butyrylthiocholine iodide as substrate after 8 mins by Ellman's spectrophotometric method; method in brief: as §1
Chain of Butyrylcholinesterase (Q9JKC1 whole entry): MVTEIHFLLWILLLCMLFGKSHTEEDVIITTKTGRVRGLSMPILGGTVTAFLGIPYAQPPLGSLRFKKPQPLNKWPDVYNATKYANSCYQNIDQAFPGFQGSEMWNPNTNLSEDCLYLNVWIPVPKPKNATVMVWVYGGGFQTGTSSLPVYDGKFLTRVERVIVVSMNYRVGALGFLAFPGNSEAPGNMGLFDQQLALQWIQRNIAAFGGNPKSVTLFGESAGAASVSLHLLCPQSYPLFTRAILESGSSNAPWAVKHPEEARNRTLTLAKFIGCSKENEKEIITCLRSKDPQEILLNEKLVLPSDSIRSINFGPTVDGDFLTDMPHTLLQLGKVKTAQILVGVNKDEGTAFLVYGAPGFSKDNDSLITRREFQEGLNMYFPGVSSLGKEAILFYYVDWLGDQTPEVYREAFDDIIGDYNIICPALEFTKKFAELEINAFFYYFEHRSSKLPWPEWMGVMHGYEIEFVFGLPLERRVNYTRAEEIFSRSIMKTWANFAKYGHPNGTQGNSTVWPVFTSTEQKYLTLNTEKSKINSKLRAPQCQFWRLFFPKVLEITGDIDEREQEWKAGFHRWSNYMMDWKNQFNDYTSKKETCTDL

Structure (SMILES) | IC50 (Acetylcholinesterase; read-out: IC50) [nM] | Ratio IC50 (Rattus norvegicus) | IC50 (Butyrylcholinesterase) [nM] | IC50 (Acetylcholinesterase)
CCN(CC)C(=O)C1CCN(C(=O)Nc2cccc(Cn3nc(-c4ccccc4C)ccc3=O)c2)CC1 | 2610 |  |  | 
CCN(CC)C(=O)C1CCN(C(=O)Nc2cccc(Cn3nc(Nc4ccc(C)cc4)ccc3=O)c2)CC1 | 19800 |  |  | 
CCN(CC)C(=O)C1CCN(C(=O)Nc2cccc(Cn3nc(-c4ccc5ccccc5c4)ccc3=O)c2)CC1 | 462 |  |  | 
CCN(CC)C(=O)C1CCN(C(=O)Nc2cccc(Cn3nc(-c4ccc(C)cc4)ccc3=O)c2)CC1 | 2010 |  |  | 
CCN(CC)C(=O)C1CCN(C(=O)Nc2cccc(Cn3ncccc3=O)c2)CC1 | 4900 |  |  | 
CCN(CC)C(=O)C1CCN(C(=O)Nc2cccc(Cn3nc(Nc4cccc(C)c4)ccc3=O)c2)CC1 | 1420 |  |  | 
CCN(CC)C(=O)C1CCN(C(=O)Nc2cccc(Cn3nc(Nc4ccccc4)ccc3=O)c2)CC1 | 3280 | > 12 | > 40000 | 
CCN(CC)C(=O)C1CCN(C(=O)Nc2cccc(Cn3nc(-c4cccc(C#N)c4)ccc3=O)c2)CC1 | 220 |  |  | 
CCN(CC)C(=O)C1CCN(C(=O)Nc2cccc(Cn3nc(Nc4ccccc4C(C)C)ccc3=O)c2)CC1 | 1500 |  |  | 
CCN(CC)C(=O)C1CCN(C(=O)Nc2cccc(Cn3nc(Nc4ccccc4C)ccc3=O)c2)CC1 | 49 | > 816 | > 40000 | 
Cc1ccccc1Nc1ccc(=O)n(Cc2cccc(NC(=O)N3CCC(C(=O)N4CCOCC4)CC3)c2)n1 |  |  |  | Not Active
c1ccc(CN2CCC(CCN=c3cc4c(n[nH]3)-c3ccccc3C4)CC2)cc1 | 10 |  |  | 
CCN(C(=O)C1CCN(C(=O)Nc2cccc(Cn3nc(Nc4ccccc4C)ccc3=O)c2)CC1)C(C)C | 28 | 196 | 5500 | 
CCN(CC)C(=O)C1CCN(C(=O)Nc2cccc(Cn3nc(Nc4ccccc4C(F)(F)F)ccc3=O)c2)CC1 | 119 |  |  | 
CCN(CC)C(=O)C1CCN(C(=O)Nc2cccc(Cn3nc(-c4cccc(Br)c4)ccc3=O)c2)CC1 | 623 |  |  | 
CCN(CC)C(=O)C1CCN(C(=O)Nc2cccc(Cn3nc(-c4ccccc4)ccc3=O)c2)CC1 | 1660 | > 24 | > 40000 | 
CCN(CC)C(=O)C1CCN(C(=O)Nc2cccc(Cn3nc(-c4cccc5ccccc45)ccc3=O)c2)CC1 | 188 | > 212 | > 40000 | 
CCN(CC)C(=O)C1CCN(C(=O)Nc2cccc(Cn3nc(-c4cccc(C)c4)ccc3=O)c2)CC1 | 746 |  |  | 
CCN(CC)C(=O)C1CCN(C(=O)Nc2cccc(Cn3nc(Nc4ccc(C(F)(F)F)cc4)ccc3=O)c2)CC1 | 4840 |  |  | 
Cc1ccccc1Nc1ccc(=O)n(Cc2cccc(NC(=O)N3CCC(C(=O)N(C)C)CC3)c2)n1 | 7600 |  |  | 
CCN(CC)C(=O)C1CCN(C(=O)Nc2cccc(Cn3nc(Nc4c(C)cccc4C)ccc3=O)c2)CC1 | 607 |  |  | 
c1ccc(CN2CCC(CCNc3cc4c(nn3)-c3ccccc3CC4)CC2)cc1 | 39 |  |  | 
Cc1ccccc1Nc1ccc(=O)n(Cc2cccc(NC(=O)N3CCC(C(=O)N(C)C(C)C)CC3)c2)n1 | 46 | 217 | 10000 | 
CCN(CC)C(=O)C1CCN(C(=O)Nc2cccc(Cn3nc(Nc4cccc(C(F)(F)F)c4)ccc3=O)c2)CC1 | 135 |  |  | 
CCN(CC)C(=O)C1CCN(C(=O)Nc2cccc(Cn3nc(-c4cccc(Cl)c4)ccc3=O)c2)CC1 | 648 |  |  | 
Cc1ccccc1Nc1ccc(=O)n(Cc2cccc(NC(=O)N3CCC(C(=O)N(C(C)C)C(C)C)CC3)c2)n1 | 116 |  |  | 
CCN(C)C(=O)C1CCN(C(=O)Nc2cccc(Cn3nc(Nc4ccccc4C)ccc3=O)c2)CC1 | 473 | > 84 | > 40000 | 
CCN(CC)C(=O)C1CCN(C(=O)Nc2cccc(Cn3nc(Nc4cccc5ccccc45)ccc3=O)c2)CC1 | 126 |  |  | 
CCc1ccccc1Nc1ccc(=O)n(Cc2cccc(NC(=O)N3CCC(C(=O)N(CC)CC)CC3)c2)n1 | 188 |  |  | 
